Data published in ChEMBL document CHEMBL1130826, “Novel constrained CCK-B dipeptoid antagonists derived from pipecolic acid” (Bioorg Med Chem Lett, 1998).

How the values were obtained:
[1] = target: T1, Cholecystokinin receptor type A (Cavia porcellus, UniProt Q63931); test: Binding affinity against CCK-A receptor in guinea pig pancreatic membranes; assay type: cell membranes
T1 sequence (Q63931 whole entry): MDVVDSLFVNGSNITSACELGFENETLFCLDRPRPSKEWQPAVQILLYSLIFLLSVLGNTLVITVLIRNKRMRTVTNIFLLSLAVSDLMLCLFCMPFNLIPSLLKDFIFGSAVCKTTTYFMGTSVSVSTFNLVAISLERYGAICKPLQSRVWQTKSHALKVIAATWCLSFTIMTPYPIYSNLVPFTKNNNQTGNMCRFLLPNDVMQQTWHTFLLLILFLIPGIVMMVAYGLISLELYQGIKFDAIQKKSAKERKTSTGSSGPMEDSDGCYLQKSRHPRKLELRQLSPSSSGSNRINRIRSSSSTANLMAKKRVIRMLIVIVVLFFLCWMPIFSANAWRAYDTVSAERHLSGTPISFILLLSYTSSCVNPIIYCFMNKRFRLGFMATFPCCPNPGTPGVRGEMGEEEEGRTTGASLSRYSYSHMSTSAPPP
Summary of the method: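 Ki from displacement of [3H]pCCK8 bound to guinea-pig pancreatic membranes (CCK-A receptor).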

[2] = target: T2, Gastrin/cholecystokinin type B receptor (Rattus norvegicus, UniProt P30553); test: Inhibitory activity against CCK-B receptor
T2 sequence (P30553 whole entry): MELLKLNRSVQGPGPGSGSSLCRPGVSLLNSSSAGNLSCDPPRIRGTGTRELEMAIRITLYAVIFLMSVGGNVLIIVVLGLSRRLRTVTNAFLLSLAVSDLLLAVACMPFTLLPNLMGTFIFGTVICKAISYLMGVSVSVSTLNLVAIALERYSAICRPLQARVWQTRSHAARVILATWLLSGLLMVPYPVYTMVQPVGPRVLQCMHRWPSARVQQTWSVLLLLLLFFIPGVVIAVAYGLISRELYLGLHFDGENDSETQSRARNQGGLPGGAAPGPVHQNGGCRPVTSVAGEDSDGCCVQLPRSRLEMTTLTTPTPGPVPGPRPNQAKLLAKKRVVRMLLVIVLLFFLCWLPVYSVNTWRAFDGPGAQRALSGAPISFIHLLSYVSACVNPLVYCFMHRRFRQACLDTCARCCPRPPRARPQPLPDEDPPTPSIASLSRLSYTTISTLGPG

[3] = target: T2, Gastrin/cholecystokinin type B receptor; test: Capacity to inhibit [3H]-p CCK 8 binding to membrane preparations of CHO cells transfected with the rat CCK-B receptor; assay type: cell membranes
Summary of the method: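 Ki from displacement of [3H]pCCK8 bound to membranes of CHO cells stably transfected with the rat CCK-B receptor.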

Ki [1]	IC50 [2]	Ki [3]	Structure (SMILES)
751 nM	37.4 nM	15.3 nM	C[C@](Cc1c[nH]c2ccccc12)(NC(=O)OC1C2CC3CC(C2)CC1C3)C(=O)N1C[C@H](Oc2ccc(Cl)cc2Cl)C[C@@H]1C(=O)O (stereo partly drawn)
–	389 nM	18.6 nM	C[C@](Cc1c[nH]c2ccccc12)(NC(=O)OC1C2CC3CC(C2)CC1C3)C(=O)N1C[C@H](Oc2ccc(F)cc2F)C[C@@H]1C(=O)O (stereo partly drawn)
–	507 nM	32.7 nM	C[C@](Cc1c[nH]c2ccccc12)(NC(=O)OC1C2CC3CC(C2)CC1C3)C(=O)N1C[C@H](Oc2ccc([N+](=O)[O-])cc2)C[C@@H]1C(=O)O (stereo partly drawn)
–	–	24 nM	C[C@](Cc1c[nH]c2ccccc12)(NC(=O)OC1C2CC3CC(C2)CC1C3)C(=O)N1C[C@H](OCc2ccccc2)C[C@@H]1C(=O)O (stereo partly drawn)
–	–	543 nM	C[C@](Cc1c[nH]c2ccccc12)(NC(=O)OC1C2CC3CC(C2)CC1C3)C(=O)N1CC[C@@H](Oc2ccc(Cl)cc2Cl)C[C@H]1C(=O)O (stereo partly drawn)
–	–	789 nM	C[C@](Cc1c[nH]c2ccccc12)(NC(=O)OC1C2CC3CC(C2)CC1C3)C(=O)N1CC[C@@H](Oc2ccc(Cl)cc2Cl)C[C@@H]1C(=O)O (stereo partly drawn)
1060 nM	217 nM	1680 nM	C[C@@](Cc1c[nH]c2ccccc12)(NC(=O)OC1C2CC3CC(C2)CC1C3)C(=O)N1CC[C@H](Oc2ccc(Cl)cc2Cl)C[C@H]1C(=O)O (stereo partly drawn)
–	–	896 nM	C[C@@](Cc1c[nH]c2ccccc12)(NC(=O)OC1C2CC3CC(C2)CC1C3)C(=O)N1CC[C@@H](Oc2ccc(Cl)cc2Cl)C[C@H]1C(=O)O (stereo partly drawn)

More lines, now with the values behind:

Structure (SMILES)	Ki [1]	IC50 [2]	Ki [3]
C[C@@](Cc1c[nH]c2ccccc12)(NC(=O)OC1C2CC3CC(C2)CC1C3)C(=O)N1CC[C@H](Oc2ccc(Cl)cc2Cl)C[C@@H]1C(=O)O (stereo partly drawn)	–	–	812 nM
C[C@](Cc1c[nH]c2ccccc12)(NC(=O)OC1C2CC3CC(C2)CC1C3)C(=O)N1CC[C@H](Oc2ccc(Cl)cc2Cl)C[C@H]1C(=O)O (stereo partly drawn)	–	–	791 nM
COC(=O)[C@H]1C[C@@H](Oc2ccc(Cl)cc2Cl)CCN1C(=O)[C@@](C)(Cc1c[nH]c2ccccc12)NC(=O)OC1C2CC3CC(C2)CC1C3 (stereo partly drawn)	–	–	1540 nM
CC(Cc1c[nH]c2ccccc12)(NC(=O)OC1C2CC3CC(C2)CC1C3)C(=O)N1CC[C@@H](Oc2ccc(Cl)cc2Cl)C[C@@H]1C(=O)O (single isomer, unassigned)	–	–	1040 nM
C[C@](Cc1c[nH]c2ccccc12)(NC(=O)OC1C2CC3CC(C2)CC1C3)C(=O)N1CC[C@H](Oc2ccc(Cl)cc2Cl)C[C@@H]1C(=O)O (stereo partly drawn)	3720 nM	–	175 nM
C[C@](Cc1c[nH]c2ccccc12)(NC(=O)OC1C2CC3CC(C2)CC1C3)C(=O)N(CCc1ccc(Cl)cc1)CC(=O)O (stereo partly drawn)	1060 nM	–	–
CC(Cc1c[nH]c2ccccc12)(NC(=O)OC1[C@H]2C[C@@H]3C[C@@H](C[C@H]1C3)C2)C(=O)N1CCC(C(=O)c2ccccc2)CC1 (stereo partly drawn)	1700 nM	–	3400 nM
